Experimental data published in ChEMBL document CHEMBL1157365, “Efficacy of telavancin in the treatment of experimental endocarditis due to glycopeptide-intermediate Staphylococcus aureus” (Antimicrob Agents Chemother, 2007).
In brackets after ≈: the same amount, converted by molar mass. Activity calls are given as the source filed them.

Columns and labels:
[1] = tested on: Staphylococcus aureus; experiment: Antibacterial activity against glycopeptide-intermediate resistant Staphylococcus aureus HIP 5836 isolate infected New Zealand white rabbit endocarditis model assessed as survival at 10 mg/kg, iv administered every 24 hrs for 2 days; format: functional
Summary of the method: (§1)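 After 24 h they were inoculated i.v. through the ear vein with 1 ml of 7 × 10⁵ CFU/ml. Bacteremia was confirmed at 18 h, after which animals were randomized. Human-like kinetics were delivered by computer-controlled pump through a cava catheter for 48 h. Animals were killed 6 drug half-lives later. Aortic vegetations were weighed, homogenized and cultured quantitatively on plates, with broth culture for 1 week. Results are median log₁₀ CFU/g: 2 for broth-only growth, 0 for sterile. Sterility rates were compared by Fisher's exact test.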

[2] = tested on: Homo sapiens; experiment: Protein binding in human at 10 mg/kg, iv administered every 24 hrs; format: ADME, organism-based; design: dose 10 mg/kg, route intravenous; conditions: in vivo
[3] = tested on: Oryctolagus cuniculus; experiment: Protein binding in rabbit at 15 mg/kg, iv; format: ADME, organism-based; design: dose 15 mg/kg, route intravenous; conditions: in vivo
[4] = AUC in human at 7.5 mg/kg, iv administered every 24 hrs; format: ADME, organism-based; design: dose 7.5 mg/kg, route intravenous; conditions: plasma
[5] = Cmax in rabbit at 10 mg/kg, iv administered once daily; format: ADME, organism-based, Oryctolagus cuniculus; design: dose 10 mg/kg, route intravenous; conditions: in vivo
[6] = Terminal half life in human at 7.5 mg/kg, iv administered every 24 hrs; format: ADME, organism-based; design: dose 7.5 mg/kg, route intravenous; conditions: in vivo
[7] = Terminal half life in human at 10 mg/kg, iv administered every 24 hrs; format: ADME, organism-based; design: dose 10 mg/kg, route intravenous; conditions: in vivo
[8] = AUC in rabbit at 7.5 mg/kg, iv administered once daily; format: ADME, organism-based, Oryctolagus cuniculus; design: dose 7.5 mg/kg, route intravenous; conditions: plasma
Summary of the method: (§2)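 A computer-controlled pump infused telavancin at precalculated flow rates to reproduce the human 7.5 mg/kg i.v. once-daily serum profile. Plasma levels were measured by validated LC-MS/MS (n = 3 or 5).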

[9] = tested on: Staphylococcus aureus; experiment: Antibacterial activity against glycopeptide-intermediate resistant Staphylococcus aureus HIP 5836 isolate assessed as reduction of bacterial count after 24 hrs by time kill curve study; format: functional
Summary of the method: (§3)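 Duplicate time-kill curves followed CLSI criteria with an inoculum of 10⁵ CFU/ml. Viable counts were taken at 0, 4 and 24 h. Bactericidal activity was defined as a ≥3 log₁₀ CFU/ml drop at 24 h versus the starting inoculum.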

[10] = Ratio of AUC in rabbit at 7.5 mg/kg, iv qd to MIC for Staphylococcus aureus ATCC 700788; format: functional
Summary of the method: (§4)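 The AUC came from the rabbit infusion simulating human 7.5 mg/kg i.v. once daily. It was divided by each strain's MIC. MICs were determined by CLSI broth microdilution in cation-adjusted Mueller Hinton broth, with S. aureus ATCC 29213 as the control strain.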

[11] = Terminal half life in rabbit at 15 mg/kg, iv; format: ADME, organism-based, Oryctolagus cuniculus; design: dose 15 mg/kg, route intravenous; conditions: in vivo
Summary of the method: (§5)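 Healthy rabbits (n = 5) received telavancin at 15 mg/kg i.v. Blood was drawn through a carotid artery catheter. Plasma telavancin was measured by a validated LC-MS/MS method with a lower limit of quantitation of 0.25 μg/ml. The first-order elimination constant, β-phase half-life and AUC were derived from the concentration-time data.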

[12] = tested on: Staphylococcus aureus; experiment: Antibacterial activity against glycopeptide-intermediate resistant Staphylococcus aureus ATCC 700788 infected New Zealand white rabbit endocarditis model assessed as sterile bacterial vegetation at 10 mg/kg, iv administered every 24 hrs for 2 days; format: functional; summary of the method: as §1
[13] = tested on: Staphylococcus aureus; experiment: Antibacterial activity against glycopeptide-intermediate resistant Staphylococcus aureus HIP 5836 isolate infected New Zealand white rabbit endocarditis model assessed as sterile bacterial vegetation at 10 mg/kg, iv administered every 24 hrs for 2 days; format: functional; summary of the method: as §1
[14] = tested on: Staphylococcus aureus; experiment: Antibacterial activity against glycopeptide-intermediate resistant Staphylococcus aureus ATCC 700788 infected New Zealand white rabbit endocarditis model assessed as bacterial count per gram of microbial vegetation at 10 mg/kg, iv administered every 24 hrs for 2 days; format: functional; summary of the method: as §1
[15] = Cmax in rabbit at 7.5 mg/kg, iv administered once daily; format: ADME, organism-based, Oryctolagus cuniculus; design: dose 7.5 mg/kg, route intravenous; conditions: in vivo; summary of the method: as §2
[16] = tested on: Staphylococcus aureus; experiment: Antibacterial activity against glycopeptide-intermediate resistant Staphylococcus aureus ATCC 700788 infected New Zealand white rabbit endocarditis model assessed as survival at 10 mg/kg, iv administered every 24 hrs for 2 days; format: functional; summary of the method: as §1
[17] = Ratio of AUC in rabbit at 7.5 mg/kg, iv qd to MIC for Staphylococcus aureus HIP 5836 isolate; format: functional; summary of the method: as §4
[18] = AUC in human at 10 mg/kg, iv administered every 24 hrs; format: ADME, organism-based; design: dose 10 mg/kg, route intravenous; conditions: plasma
[19] = tested on: Staphylococcus aureus; experiment: Antibacterial activity against glycopeptide-intermediate resistant Staphylococcus aureus ATCC 700788 by microbroth dilution method; format: functional
Summary of the method: (§6)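 MIC and MBC were determined by broth microdilution in cation-adjusted Mueller-Hinton broth per CLSI guidelines. S. aureus ATCC 29213 served as the control strain. Strains were stored frozen in skim milk at −80°C and subcultured on 5% sheep blood Columbia agar before each run.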

[20] = tested on: Homo sapiens; experiment: Protein binding in human at 7.5 mg/kg, iv administered every 24 hrs; format: ADME, organism-based; design: dose 7.5 mg/kg, route intravenous; conditions: in vivo
[21] = tested on: Staphylococcus aureus; experiment: Antibacterial activity against glycopeptide-intermediate resistant Staphylococcus aureus HIP 5836 isolate by microbroth dilution method; format: functional; summary of the method: as §6
[22] = tested on: Staphylococcus aureus; experiment: Antibacterial activity against glycopeptide-intermediate resistant Staphylococcus aureus ATCC 700788 assessed as reduction of bacterial count after 24 hrs by time kill curve study; format: functional; summary of the method: as §3
[23] = AUC in rabbit at 15 mg/kg, iv; format: ADME, organism-based, Oryctolagus cuniculus; design: dose 15 mg/kg, route intravenous; conditions: plasma; summary of the method: as §5
[24] = Cmax in human at 7.5 mg/kg, iv administered every 24 hrs; format: ADME, organism-based; design: dose 7.5 mg/kg, route intravenous; conditions: in vivo
[25] = tested on: Oryctolagus cuniculus; experiment: Protein binding in rabbit at 10 mg/kg, iv; format: ADME, organism-based; design: dose 10 mg/kg, route intravenous; conditions: in vivo
[26] = tested on: Staphylococcus aureus; experiment: Antibacterial activity against glycopeptide-intermediate resistant Staphylococcus aureus HIP 5836 isolate infected New Zealand white rabbit endocarditis model assessed as bacterial count per gram of microbial vegetation at 10 mg/kg, iv administered every 24 hrs for 2 days; format: functional; summary of the method: as §1
[27] = Terminal half life in rabbit at 7.5 mg/kg, iv administered once daily; format: ADME, organism-based, Oryctolagus cuniculus; design: dose 7.5 mg/kg, route intravenous; conditions: in vivo; summary of the method: as §2
[28] = tested on: Staphylococcus aureus; experiment: Antibacterial activity against glycopeptide-intermediate resistant Staphylococcus aureus HIP 5836 isolate infected New Zealand white rabbit endocarditis model assessed as bacterial count per gram of microbial vegetation at 1 g, iv administered every 12 hrs for 2 days
[29] = Ratio of AUC in rabbit at 1 g, iv bid to MIC for Staphylococcus aureus ATCC 700788; format: functional
Summary of the method: (§7)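 A computer-controlled pump infused vancomycin to mimic the human 1 g i.v. every-12-h profile. Blood was drawn at 0–6 h after infusion start. Vancomycin was measured by latex-boosted immunoturbidimetry (detection limit 0.8 μg/ml). AUC was divided by the MIC, determined by CLSI broth microdilution in cation-adjusted Mueller-Hinton broth.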

[30] = AUC in human at 1 g, iv administered every 12 hrs; format: ADME, organism-based; conditions: plasma
[31] = Terminal half life in human at 1 g, iv administered every 12 hrs; format: ADME, organism-based; conditions: in vivo
[32] = Cmax in human at 1 g, iv administered every 12 hrs; format: ADME, organism-based; design: dose 1 g, route intravenous; conditions: in vivo
[33] = Terminal half life in rabbit at 1 g, iv administered twice daily; format: ADME, organism-based, Oryctolagus cuniculus; conditions: in vivo
Summary of the method: (§8)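 Rabbits carried a carotid artery catheter for blood sampling and a jugular-to-cava catheter for infusion. A computer-controlled pump delivered the drug to simulate the human profile of 1 g i.v. twice daily. Vancomycin was measured by latex-boosted immunoturbidimetry, detection limit 0.8 μg/ml. Rabbits per group: n = 3 or 5.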

[34] = Ratio of AUC in rabbit at 1 g, iv bid to MIC for Staphylococcus aureus HIP 5836 isolate; format: functional; summary of the method: as §7
[35] = AUC in rabbit at 1 g, iv administered twice daily; format: ADME, organism-based, Oryctolagus cuniculus; conditions: plasma; summary of the method: as §8
[36] = Protein binding in human at 1 g, iv administered every 12 hrs; format: ADME, organism-based; conditions: in vivo, read-out: PB
[37] = Cmax in rabbit at 1 g, iv administered twice daily; format: ADME, organism-based, Oryctolagus cuniculus; design: dose 1 g, route intravenous; conditions: in vivo; summary of the method: as §8
[38] = tested on: Staphylococcus aureus; experiment: Antibacterial activity against glycopeptide-intermediate resistant Staphylococcus aureus ATCC 700788 infected New Zealand white rabbit endocarditis model assessed as bacterial count per gram of microbial vegetation at 1 g, iv administered every 12 hrs for 2 days
[39] = AUC in rabbit at 25 mg/kg, iv; format: ADME, organism-based, Oryctolagus cuniculus; design: dose 25 mg/kg, route intravenous; conditions: plasma
Summary of the method: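 Five healthy rabbits received a 25 mg/kg i.v. dose through a jugular-to-cava catheter. Blood was drawn through a carotid catheter at 0, 0.25, 0.5, 1, 2, 3, 4, 5 and 6 h. Plasma vancomycin was measured by latex-boosted immunoturbidimetry, detection limit 0.8 μg/ml. Elimination rate, half-life and AUC were reported as mean ± variation.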

CCCCCCCCCCNCCN[C@@]1(C)C[C@H](O[C@H]2[C@H](Oc3c4cc5cc3Oc3ccc(cc3Cl)[C@@H](O)[C@@H](NC(=O)[C@@H](CC(C)C)NC)C(=O)N[C@@H](CC(N)=O)C(=O)N[C@H]5C(=O)N[C@H]3C(=O)N[C@H](C(=O)N[C@H](C(=O)O)c5cc(O)c(CNCP(=O)(O)O)c(O)c5-c5cc3ccc5O)[C@H](O)c3ccc(c(Cl)c3)O4)O[C@H](CO)[C@@H](O)[C@@H]2O)O[C@@H](C)[C@H]1O [TELAVANCIN]
Activity [1]: 94%
Activity [2]: 90%
Activity [3]: 90%
AUC at 24 h [4]: 604 µg·h/mL
Cmax [5]: 114 µg/mL
half-life [6]: 6.18 h
half-life [7]: 7.41 h
AUC [8]: 638 µg·h/mL
log10CFU/ml [9]: 2
RatioAUC/MIC [10]: 638
half-life [11]: 1.2 h
Activity [12]: 37%
Activity [13]: 31%
log10cfu [14]: 4.6
Cmax [15]: 90 µg/mL
Activity [16]: 94%
RatioAUC/MIC [17]: 159.5
AUC at 24 h [18]: 785 µg·h/mL
MBC [19]: 4 µg/mL (≈ 2.28 µM)
MIC [19]: 1 µg/mL (≈ 0.57 µM)
Activity [20]: 90%
MBC [21]: 8 µg/mL (≈ 4.56 µM)
MIC [21]: 4 µg/mL (≈ 2.28 µM)
log10CFU/ml [22]: 2
AUC [23]: 270 µg·h/mL
Cmax [24]: 89 µg/mL
Activity [25]: 90%
log10cfu [26]: 4.4
half-life [27]: 4.6 h

CN[C@H](CC(C)C)C(=O)N[C@H]1C(=O)N[C@@H](CC(N)=O)C(=O)N[C@H]2C(=O)N[C@H]3C(=O)N[C@H](C(=O)N[C@H](C(=O)O)c4cc(O)cc(O)c4-c4cc3ccc4O)[C@H](O)c3ccc(c(Cl)c3)Oc3cc2cc(c3O[C@@H]2O[C@H](CO)[C@@H](O)[C@H](O)[C@H]2O[C@H]2C[C@](C)(N)[C@H](O)[C@H](C)O2)Oc2ccc(cc2Cl)[C@H]1O [VANCOMYCIN]
log10cfu [28]: 6.7
RatioAUC/MIC [29]: 37.3
AUC at 12 h [30]: 359 µg·h/mL
Activity [9]: Active
half-life [31]: 4.6 h
Cmax [32]: 52 µg/mL
half-life [33]: 3.8 h
RatioAUC/MIC [34]: 37.3
MBC [19]: 128 µg/mL (≈ 88.3 µM)
MIC [19]: 8 µg/mL (≈ 5.52 µM)
AUC [35]: 299 µg·h/mL
fraction unbound at 12 h [36]: 0.5
Cmax [37]: 46 µg/mL
MBC [21]: 128 µg/mL (≈ 88.3 µM)
MIC [21]: 8 µg/mL (≈ 5.52 µM)
Activity [22]: Active
log10cfu [38]: 6.6
AUC [39]: 101 µg·h/mL
